This is a sample that favours compounds with a hit; in the whole collection about 3.1% have one here.
KCNK9 inh: blocks the human KCNK9 two-pore domain potassium channel. Q9NPC2. actives 1.2% (n = 310,000). B-score at 10 µM. HEK293 KCNK9, FluxOR thallium flux fluorescence; active compounds read low;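 active = ratio B-score over 3 SD below the library mean, with starting fluorescence within 5 SD of its mean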;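 note: negative B-score means less thallium flux so channel inhibition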
KCNK3 inh: human KCNK3 channel inhibition, primary screen; O14649; CHO-KCNK3 thallium flux, FluxOR fluorescence; active compounds read low; B-score at 10 µM; actives 0.84% (n = 340,000); AID 602410;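 active = B-score under library mean minus 4 SD, starting fluorescence ratio at most library mean plus 5 SD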;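 note: more negative B-score means stronger inhibition of thallium flux through KCNK3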
hERG protect: hERG (human) protection from proarrhythmic block; CHO-hERG, FluxOR thallium flux, dofetilide IC70 present; AID 1511; activation (rescue from dofetilide block), less the hit threshold, % at 10 µM; actives 0.51% (n = 310,000);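 active = activation above the mean of controls blocked by dofetilide plus 5 SD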;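 note: thallium influx through hERG after potassium depolarization seen as dye fluorescence rise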
Target sequence (Q12809 whole entry, looked up): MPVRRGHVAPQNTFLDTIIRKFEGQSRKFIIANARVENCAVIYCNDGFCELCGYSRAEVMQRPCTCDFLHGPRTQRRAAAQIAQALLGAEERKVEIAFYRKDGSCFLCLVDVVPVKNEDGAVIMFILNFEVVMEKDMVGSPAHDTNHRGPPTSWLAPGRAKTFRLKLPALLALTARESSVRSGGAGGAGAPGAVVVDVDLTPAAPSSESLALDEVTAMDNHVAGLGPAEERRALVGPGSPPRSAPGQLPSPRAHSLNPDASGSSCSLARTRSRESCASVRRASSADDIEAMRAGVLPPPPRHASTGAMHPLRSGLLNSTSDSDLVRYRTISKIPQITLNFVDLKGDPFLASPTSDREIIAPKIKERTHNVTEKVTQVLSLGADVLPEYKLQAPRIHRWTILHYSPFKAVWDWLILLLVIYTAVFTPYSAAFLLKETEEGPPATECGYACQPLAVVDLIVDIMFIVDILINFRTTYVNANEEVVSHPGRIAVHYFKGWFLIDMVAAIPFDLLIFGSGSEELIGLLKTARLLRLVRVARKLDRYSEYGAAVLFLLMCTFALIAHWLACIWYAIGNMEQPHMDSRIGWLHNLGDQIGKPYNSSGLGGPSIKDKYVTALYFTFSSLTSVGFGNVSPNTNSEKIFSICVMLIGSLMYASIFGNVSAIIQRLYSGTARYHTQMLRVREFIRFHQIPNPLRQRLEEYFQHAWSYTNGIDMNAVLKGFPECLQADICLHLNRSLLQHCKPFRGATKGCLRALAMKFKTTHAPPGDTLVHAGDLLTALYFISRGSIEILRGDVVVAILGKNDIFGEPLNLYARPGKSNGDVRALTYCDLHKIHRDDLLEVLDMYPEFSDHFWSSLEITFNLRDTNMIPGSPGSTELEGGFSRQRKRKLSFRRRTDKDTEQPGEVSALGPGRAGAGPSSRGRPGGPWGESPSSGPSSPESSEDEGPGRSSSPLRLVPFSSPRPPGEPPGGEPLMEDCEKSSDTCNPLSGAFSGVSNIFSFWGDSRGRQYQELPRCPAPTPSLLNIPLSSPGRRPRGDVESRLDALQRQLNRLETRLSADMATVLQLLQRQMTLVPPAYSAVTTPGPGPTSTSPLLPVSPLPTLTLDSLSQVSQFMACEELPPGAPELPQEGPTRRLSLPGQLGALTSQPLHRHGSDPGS
KCNQ1 pot: potentiates or activates the human KCNQ1 potassium channel. P51787. CHO-K1 KCNQ1, thallium flux FluxOR fluorescence; active compounds read high. B-score at 10 µM. actives 0.35% (n = 310,000);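 active = fluorescence ratio B-score, a plate-corrected score, at least three library SD, with initial intensity B-score within 5 SD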
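Test system: CHO-K1 cells stably expressing KCNQ1 / Medium: assay buffer / Also added: depolarizing K+/Tl+ stimulus, K2SO4 and Tl2SO4 each 12.5 mM in 5x stock / Incubation: 90 min dye loading and 20 min compound exposure, both at room temperature / Signal: thallium influx via FluxOR fluorescence, kinetic imaging / Evaluation: B score of baseline-normalized fluorescence ratio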
KCNQ1 inh: inhibitors of human KCNQ1 potassium channel; actives 1.3% (n = 310,000); CHO-K1 KCNQ1, FluxOR thallium flux fluorescence; active compounds read high; B-score at 10 µM; P51787;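 active = compounds whose thallium flux B-score, printed positive for inhibition, exceeds three library SD while starting fluorescence stays within three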;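 note: channel opened by potassium depolarization with thallium stimulus after 20 min compound exposure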
* = called active by the depositor.

What do the screens show for `COC(=O)c1ccccc1S(=O)(=O)N1CCn2cccc2C1C` (stereo not drawn)?
KCNK9 inh: inactive; KCNK3 inh: inactive; hERG protect: 35*; KCNQ1 pot: inactive; KCNQ1 inh: inactive

Results for CCCCNS(=O)(=O)c1ccc2nc(SCC(=O)Nc3sccc3C#N)[nH]c2c1 ?
KCNK9 inh: inactive; KCNK3 inh: inactive; hERG protect: -23; KCNQ1 pot: inactive; KCNQ1 inh: 11*

Results for Cc1ccc(C(=O)c2cc(C)sc2NC(=O)CN2CCN(C(=O)c3ccco3)CC2)cc1 ?
KCNK9 inh: inactive; KCNK3 inh: inactive; hERG protect: -20; KCNQ1 pot: inactive; KCNQ1 inh: 9*

How did CN(C)S(=O)(=O)c1cccc(COc2ccccc2C(=O)Nc2ccccc2)c1 do in these assays?
KCNK9 inh: inactive; KCNK3 inh: inactive; hERG protect: -10; KCNQ1 pot: inactive; KCNQ1 inh: inactive

What do the screens show for `CSc1nc(-c2ccccc2)[nH]c(=S)c1C(C)=O`?
KCNK9 inh: inactive; KCNK3 inh: inactive; hERG protect: 32*; KCNQ1 pot: 44*; KCNQ1 inh: inactive

How did CSc1ccc(C(=O)C2CCCN(C(=O)CCCn3cncn3)C2)cc1 (stereo not drawn) do in these assays?
KCNK9 inh: inactive; KCNK3 inh: inactive; hERG protect: -5; KCNQ1 pot: inactive; KCNQ1 inh: inactive

What do the screens show for `CCOC(=O)C1=C(N)Oc2ccc3ccccc3c2C1c1cccnc1` (stereo not drawn)?
KCNK9 inh: inactive; KCNK3 inh: inactive; hERG protect: -6; KCNQ1 pot: inactive; KCNQ1 inh: inactive

Results for CC(C)N(Cc1ccccc1)C(=S)Nc1ccc(F)cc1 ?
KCNK9 inh: inactive; KCNK3 inh: inactive; hERG protect: 14*; KCNQ1 pot: inactive; KCNQ1 inh: inactive

What do the screens show for `CCc1ccc(C(C)NC(=O)C2CCCC2)cc1` (stereo not drawn)?
KCNK9 inh: inactive; KCNK3 inh: inactive; hERG protect: 4.9*; KCNQ1 pot: inactive; KCNQ1 inh: inactive

What do the screens show for `COc1ccccc1CNC(=O)c1cc(-c2ccccc2C)n(CC2CC(c3cccc([N+](=O)[O-])c3)=NO2)n1` (stereo not drawn)?
KCNK3 inh: inactive

How did COCCCNC(=O)C[C@H]1C[C@H](C(=O)N(C(C)C)C(C)C)[C@@]2(C)c3[nH]c4cc(CCC(=O)N(C)C)ccc4c3CCN2C1=O do in these assays?
KCNK3 inh: inactive

What do the screens show for `CCN1CCN(c2cc(C)c3cc(NC(=O)c4cccc(OC)c4)ccc3n2)CC1`?
KCNK9 inh: inactive; KCNK3 inh: inactive; hERG protect: -16; KCNQ1 pot: inactive; KCNQ1 inh: inactive

What do the screens show for `Cn1c(SCC(=O)Nc2ccc(Cl)cc2F)nnc1-c1ccco1`?
KCNK9 inh: inactive; KCNK3 inh: inactive; hERG protect: -7; KCNQ1 pot: inactive; KCNQ1 inh: inactive

What do the screens show for `O=C(c1cc2nc(-c3cccs3)cc(C(F)(F)Cl)n2n1)N1CCCc2ccccc21`?
KCNK9 inh: -6.7*; KCNK3 inh: inactive; hERG protect: -8; KCNQ1 pot: inactive; KCNQ1 inh: inactive

Results for CCCOc1ccc(CN(CCC#N)C(=S)NC(=O)c2ccccc2)cc1 ?
KCNK9 inh: inactive; KCNK3 inh: inactive; hERG protect: 59*; KCNQ1 pot: 14*; KCNQ1 inh: inactive

How did N/C(Cc1ccc(Cl)cc1)=N\OC(=O)c1cccc2ccccc12 do in these assays?
KCNK9 inh: -14*; KCNK3 inh: inactive; hERG protect: -3; KCNQ1 pot: inactive; KCNQ1 inh: inactive

How did O=C(CN1c2cccc3cccc(c23)S1(=O)=O)Nc1ccccc1 do in these assays?
KCNK9 inh: inactive; KCNK3 inh: inactive; hERG protect: -5; KCNQ1 pot: inactive; KCNQ1 inh: inactive

What do the screens show for `Cc1ccc(-n2ncc3c2CCCC3NC(=O)c2csnn2)cc1C` (stereo not drawn)?
KCNK9 inh: inactive; KCNK3 inh: inactive; hERG protect: 19*; KCNQ1 pot: inactive; KCNQ1 inh: inactive

How did O=C(Nc1ccc(NC(=O)c2cccs2)cc1)c1cccs1 do in these assays?
KCNK9 inh: inactive; KCNK3 inh: inactive; hERG protect: -5; KCNQ1 pot: inactive; KCNQ1 inh: inactive

How did COc1ccc(F)cc1S(=O)(=O)NCC(c1ccco1)N1CCc2ccccc2C1 (stereo not drawn) do in these assays?
KCNK9 inh: inactive; KCNK3 inh: inactive; hERG protect: -22; KCNQ1 pot: inactive; KCNQ1 inh: inactive

Results for CCC(=O)N(CC)c1nc(-c2ccc(OC)cc2)cs1 ?
KCNK9 inh: inactive; KCNK3 inh: inactive; hERG protect: 9.0*; KCNQ1 pot: inactive; KCNQ1 inh: inactive

How did CCOC(=O)c1ccc(NC(=O)CSCCC(=O)O)cc1 do in these assays?
KCNK9 inh: inactive; KCNK3 inh: inactive; hERG protect: -9; KCNQ1 pot: inactive; KCNQ1 inh: inactive

What do the screens show for `COc1ccc(-c2ccc([C@H]3[C@@H]4C=CCC[C@@]4(C)C(=O)N3Cc3ccccc3)c(F)c2)cc1OC`?
KCNK9 inh: inactive; KCNK3 inh: inactive; hERG protect: -7; KCNQ1 pot: inactive; KCNQ1 inh: inactive

What do the screens show for `C/C(=N\Nc1nc(C)c(C)s1)c1ccc([N+](=O)[O-])cc1`?
KCNK9 inh: inactive; KCNK3 inh: inactive; hERG protect: 30*; KCNQ1 pot: 19*; KCNQ1 inh: inactive

What do the screens show for `COc1ccc(S(=O)(=O)NCc2ccc(C(=O)NCCCN3CC(C)CC(C)C3)cc2)cc1` (stereo not drawn)?
KCNK9 inh: inactive; KCNK3 inh: inactive; hERG protect: -6; KCNQ1 pot: inactive; KCNQ1 inh: inactive

Results for COC(=O)C(Cc1ccccc1)NC(=O)c1ccc(C)cc1 (stereo not drawn) ?
KCNK9 inh: inactive; KCNK3 inh: inactive; hERG protect: -9; KCNQ1 pot: inactive; KCNQ1 inh: inactive

How did S=C(c1ccc(-c2cccc(Cl)c2)o1)N1CCOCC1 do in these assays?
KCNK9 inh: inactive; KCNK3 inh: inactive; hERG protect: -10; KCNQ1 pot: inactive; KCNQ1 inh: inactive

Results for O=C(NC(=S)N1CCN(c2c(Cl)cccc2[N+](=O)[O-])CC1)c1cccs1 ?
KCNK9 inh: inactive; KCNK3 inh: inactive; hERG protect: 3; KCNQ1 pot: 49*; KCNQ1 inh: inactive

What do the screens show for `C/C(N)=C(/C#N)C(=O)COC(=O)c1cc(-c2cccc3ccccc23)nc2ccccc12`?
KCNK9 inh: inactive; KCNK3 inh: inactive; hERG protect: -9; KCNQ1 pot: inactive; KCNQ1 inh: 6*

How did COC(=O)c1cc(=O)n(Cc2ccc3c(c2)OCO3)c(=Nc2ccc(F)cc2)s1 do in these assays?
KCNK9 inh: -8*; KCNK3 inh: inactive; hERG protect: -8; KCNQ1 pot: inactive; KCNQ1 inh: 6*

How did CCOC(=O)c1ccc(N(CC2CO2)S(=O)(=O)c2ccc(C)cc2)cc1 (stereo not drawn) do in these assays?
KCNK3 inh: inactive

What do the screens show for `CCCCCC(=O)OC(CN1CCCCCC1)CN1CCCC1=O` (stereo not drawn)?
KCNK9 inh: inactive; KCNK3 inh: inactive; hERG protect: -5; KCNQ1 pot: inactive; KCNQ1 inh: 10*

Results for Cc1cc(OCC(=O)Nc2ccncc2)ccc1Cl ?
KCNK9 inh: inactive; KCNK3 inh: inactive; hERG protect: -13; KCNQ1 pot: inactive; KCNQ1 inh: inactive
